ChEMBL document CHEMBL3046812, “Synthesis, fungicidal activity, and 3D-QSAR of pyridazinone-substituted 1,3,4-oxadiazoles and 1,3,4-thiadiazoles” (2002)

System: Puccinia recondita
Assay: Antifungal activity against Puccinia recondita infected wheat leaves after 10 days relative to triadimefon
Type: functional
How it was run: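 Wheat leaves inoculated with Puccinia recondita uredospores mixed 1:10 with talcum powder, held 24 h in a moist chamber, then sprayed once dry with 0.001 M compound solutions in water/DMF (5:1, with Sorpal-144). Plants kept in greenhouse; percent disease control versus untreated pots scored 10 days after treatment. Three replicates; triadimefon reference tested at 100 ppm under identical conditions.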

SMILES | inhibition (INH) [%]
Cc1cc(=O)c(-c2nnc(Nc3cccc(C(F)(F)F)c3)s2)nn1-c1ccccc1Cl | 0.7
Cc1cc(=O)c(-c2nnc(Nc3ccccc3F)s2)nn1-c1ccccc1Cl | 0.1
Cc1cc(=O)c(-c2nnc(Nc3ccccc3)s2)nn1-c1ccccc1Cl | 0.1
Cc1cc(=O)c(-c2nnc(Nc3ccccc3F)s2)nn1-c1ccccc1 | 0.5
Cc1cc(=O)c(-c2nnc(Nc3cccc(C(F)(F)F)c3)s2)nn1-c1ccccc1 | 0.6
Cc1cc(=O)c(-c2nnc(Nc3cccc(C(F)(F)F)c3)s2)nn1-c1c(Cl)cccc1Cl | 0.5
Cc1cc(=O)c(-c2nnc(Nc3ccccc3F)s2)nn1-c1c(Cl)cccc1Cl | 0.3
Cc1cc(=O)c(-c2nnc(Nc3cccc(C(F)(F)F)c3)s2)nn1-c1ccc(Cl)cc1 | 0.6
Cc1cc(=O)c(-c2nnc(Nc3ccccc3F)s2)nn1-c1ccc(Cl)cc1 | 0.5
Cc1cc(=O)c(-c2nnc(Nc3ccccc3F)s2)nn1-c1cc(Cl)c(Cl)cc1Cl | 0.6
Cc1cc(=O)c(-c2nnc(Nc3cccc(C(F)(F)F)c3)s2)nn1-c1cc(Cl)c(Cl)cc1Cl | 0.7
Cc1ccc(-n2nc(-c3nnc(Nc4cccc(C(F)(F)F)c4)s3)c(=O)cc2C)c(C)c1 | 0.9
Cc1ccc(-n2nc(-c3nnc(Nc4ccccc4F)s3)c(=O)cc2C)c(C)c1 | 0.9
Cc1cc(=O)c(-c2nnc(Nc3ccccc3F)s2)nn1-c1ccc(Cl)cc1Cl | 0.8
Cc1cc(=O)c(-c2nnc(Nc3cccc(C(F)(F)F)c3)s2)nn1-c1ccc(Cl)cc1Cl | 0.9
Cc1cc(=O)c(-c2nnc(Nc3ccccc3)s2)nn1-c1ccc(Cl)cc1Cl | 0.2
Cc1cc(=O)c(-c2nnc(Nc3cccc(C(F)(F)F)c3)o2)nn1-c1ccccc1Cl | 0.9
Cc1cc(=O)c(-c2nnc(Nc3ccccc3F)o2)nn1-c1ccccc1Cl | 0.8
Cc1cc(=O)c(-c2nnc(Nc3ccccc3)o2)nn1-c1ccccc1Cl | 0.1
Cc1cc(=O)c(-c2nnc(Nc3ccccc3F)o2)nn1-c1ccccc1 | 0.9
Cc1cc(=O)c(-c2nnc(Nc3ccccc3F)o2)nn1-c1c(Cl)cccc1Cl | 0.8
Cc1cc(=O)c(-c2nnc(Nc3cccc(C(F)(F)F)c3)o2)nn1-c1ccc(Cl)cc1 | 0.9
Cc1cc(=O)c(-c2nnc(Nc3ccccc3F)o2)nn1-c1ccc(Cl)cc1 | 0.7
Cc1cc(=O)c(-c2nnc(Nc3ccccc3F)o2)nn1-c1cc(Cl)c(Cl)cc1Cl | 0.9
Cc1ccc(-n2nc(-c3nnc(Nc4cccc(C(F)(F)F)c4)o3)c(=O)cc2C)c(C)c1 | 0.7
Cc1ccc(-n2nc(-c3nnc(Nc4ccccc4F)o3)c(=O)cc2C)c(C)c1 | 0.8
COc1ccc(Nc2nnc(-c3nn(-c4ccc(Cl)cc4)c(C)cc3=O)o2)cc1 | 0.8
